{"source": "paper PMC12757722", "about": "(Molecular Cancer Therapeutics, 2025)", "key": {"K-Ras": {"test_system": "K-Ras", "details": "Goebel and colleagues; cited from earlier work"}, "K-Ras (WT) [1]": {"target": "T1, K-Ras (WT) (Homo sapiens, UniProt P01116)", "test": "MST binding of labeled nucleotide"}, "K-Ras (G12C) [2]": {"target": "T2, K-Ras (G12C) (Homo sapiens, UniProt P01116, G12C)", "test": "MST binding of labeled nucleotide"}, "K-Ras (Q61H) [3]": {"target": "T3, K-Ras (Q61H) (Homo sapiens, UniProt P01116, Q61H)", "test": "SPA with [32P]GTP", "assay_type": "binding", "in_short": "(§1)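 Saturation binding used [32P]GTP (3,000 Ci/mmol) at 2.5 nmol/L–10 µmol/L, with nonspecific signal defined by 800 mmol/L imidazole. Counts were converted to pmol, and Kd and Bmax fitted from bound versus free GTP. Three independent experiments, technical triplicates.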"}, "K-Ras (G12C) [4]": {"target": "T2, K-Ras (G12C)", "test": "SPA with [32P]GTP", "assay_type": "binding", "in_short": "as §1"}, "Rho-A [5]": {"target": "T4, Rho-A (Homo sapiens, UniProt P61586)", "T4 sequence (P61586 2-181)": "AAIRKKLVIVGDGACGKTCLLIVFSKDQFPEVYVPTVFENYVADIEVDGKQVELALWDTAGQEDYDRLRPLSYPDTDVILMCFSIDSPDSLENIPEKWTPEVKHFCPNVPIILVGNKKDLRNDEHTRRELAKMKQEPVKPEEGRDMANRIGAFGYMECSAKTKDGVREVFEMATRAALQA", "test": "SPA with [32P]GTP", "assay_type": "binding", "in_short": "as §1"}, "Rac-1 [6]": {"target": "T5, Rac-1 (Homo sapiens, UniProt P63000)", "test": "MST binding of labeled nucleotide", "details": "read-out: MST GTP Kd"}, "K-Ras (G12D) [7]": {"target": "T6, K-Ras (G12D) (Homo sapiens, UniProt P01116, G12D)", "test": "MST binding of labeled nucleotide", "details": "read-out: MST GTP Kd"}, "K-Ras (Q61H) [8]": {"target": "T3, K-Ras (Q61H)", "test": "MST binding of labeled nucleotide", "details": "read-out: MST GTP Kd"}, "K-Ras (WT) [9]": {"target": "T1, K-Ras (WT)", "test": "SPA with [32P]GTP", "assay_type": "binding", "in_short": "as §1"}, "H-Ras": {"test_system": "H-Ras", "details": "Feuerstein and colleagues; cited from earlier work"}, "K-Ras (G12D) [10]": {"target": "T6, K-Ras (G12D)", "test": "Filtration binding assay with α-[32P]GTP", "in_short": "(§2)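 Nucleotide-free His10-tagged K-Ras (residues 2–185) was expressed in E. coli and purified by Ni affinity and SEC. Varying protein amounts were incubated with α-[32P]GTP (2,594 Ci/mmol; 2.88 nmol/L final) for 5 min at 23°C in 100 µL. Samples were filtered through 0.45-µm MCE membranes, washed with ice-cold GTP-free assay buffer, and dried filters counted for dpm. Kd came from saturation binding and kon from a time course.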"}, "K-Ras (WT) [11]": {"target": "T1, K-Ras (WT)", "test": "Filtration binding assay with α-[32P]GTP", "in_short": "as §2"}, "Rac-1 [12]": {"target": "T5, Rac-1", "test": "SPA with [32P]GTP", "assay_type": "binding", "in_short": "as §1"}, "Rho-A [13]": {"target": "T4, Rho-A", "test": "MST binding of labeled nucleotide", "details": "read-out: MST GTP Kd"}, "K-Ras (G12D) [14]": {"target": "T6, K-Ras (G12D)", "test": "SPA with [32P]GTP", "assay_type": "binding", "in_short": "as §1"}}, "data": [{"smiles": "Nc1nc2c(ncn2[C@@H]2O[C@H](COP(=O)(O)OP(=O)(O)O)[C@@H](O)[C@H]2O)c(=O)[nH]1", "note": "[GDP]", "values": [{"measurement": "koff", "setting": "K-Ras", "result": "1.1e-05", "unit": "s⁻¹"}, {"measurement": "kon", "setting": "K-Ras", "result": "4.22e+06", "unit": "M⁻¹ s⁻¹"}, {"measurement": "Kd", "setting": "K-Ras (WT) [1]; read-out: MST GDP Kd", "result": "394 ± 54", "unit": "nM"}, {"measurement": "Kd", "setting": "K-Ras (G12C) [2]; read-out: MST GDP Kd", "result": "360 ± 34", "unit": "nM"}]}, {"smiles": "Nc1nc2c(ncn2[C@@H]2O[C@H](COP(=O)(O)OP(=O)(O)OP(=O)(O)O)[C@@H](O)[C@H]2O)c(=O)[nH]1", "note": "[GTP]", "values": [{"measurement": "SPA Bmax (mol:mol)", "setting": "K-Ras (Q61H) [3]", "result": "0.96 ± 0.02 mol:mol"}, {"measurement": "SPA Bmax (mol:mol)", "setting": "K-Ras (G12C) [4]", "result": "0.94 ± 0.02 mol:mol"}, {"measurement": "Kd", "setting": "K-Ras (G12C) [4]; read-out: SPA GTP Kd", "result": "359 ± 35", "unit": "nM"}, {"measurement": "Kd", "setting": "K-Ras (WT) [1]; read-out: MST GTP Kd, 23°C", "result": "463 ± 23", "unit": "nM"}, {"measurement": "SPA Bmax (mol:mol)", "setting": "Rho-A [5]", "result": "1.02 ± 0.02 mol:mol"}, {"measurement": "Kd", "setting": "Rho-A [5]; read-out: SPA GTP Kd", "result": "129 ± 12", "unit": "nM"}, {"measurement": "Kd", "setting": "Rac-1 [6]", "result": "166 ± 10", "unit": "nM"}, {"measurement": "Kd", "setting": "K-Ras (G12D) [7]", "result": "244 ± 12", "unit": "nM"}, {"measurement": "Kd", "setting": "K-Ras (Q61H) [8]", "result": "157 ± 21", "unit": "nM"}, {"measurement": "SPA Bmax (mol:mol)", "setting": "K-Ras (WT) [9]; K-Ras (WT), molar binding stoichiometry of GTP to protein", "result": "1.00 ± 0.01 mol:mol"}, {"measurement": "kon by SPA", "setting": "K-Ras (WT) [9]; WT K-Ras", "result": "3.22e+08", "unit": "M⁻¹ s⁻¹"}, {"measurement": "Kd", "setting": "K-Ras (WT) [9]; read-out: SPA GTP Kd, K-Ras (WT)", "result": "246 ± 19", "unit": "nM"}, {"measurement": "Kd", "setting": "K-Ras (G12C) [2]; read-out: MST GTP Kd", "result": "207 ± 46", "unit": "nM"}, {"measurement": "koff", "setting": "H-Ras", "result": "8e-05", "unit": "s⁻¹"}, {"measurement": "kon", "setting": "H-Ras", "result": "2.9e+06", "unit": "M⁻¹ s⁻¹"}, {"measurement": "kon by filtration binding assay", "setting": "K-Ras (G12D) [10]; G12D K-Ras mutant, time course study", "result": "2.49e+08", "unit": "M⁻¹ s⁻¹"}, {"measurement": "Filtration assay Bmax (mol:mol)", "setting": "K-Ras (G12D) [10]; K-Ras (G12D)", "result": "0.95 ± 0.02 mol:mol"}, {"measurement": "Kd", "setting": "K-Ras (G12D) [10]; read-out: Filtration assay GTP Kd, K-Ras (G12D), 23°C", "result": "345 ± 25", "unit": "nM"}, {"measurement": "Filtration assay Bmax (mol:mol)", "setting": "K-Ras (WT) [11]; K-Ras (WT)", "result": "0.93 ± 0.03 mol:mol"}, {"measurement": "kon by filtration binding assay", "setting": "K-Ras (WT) [11]; K-Ras, time course study", "result": "2.13e+08", "unit": "M⁻¹ s⁻¹"}, {"measurement": "Kd", "setting": "K-Ras (WT) [11]; read-out: Filtration assay GTP Kd, K-Ras (WT), 23°C", "result": "228 ± 26", "unit": "nM"}, {"measurement": "SPA Bmax (mol:mol)", "setting": "Rac-1 [12]", "result": "1.03 ± 0.02 mol:mol"}, {"measurement": "Kd", "setting": "Rac-1 [12]; read-out: SPA GTP Kd", "result": "151 ± 14", "unit": "nM"}, {"measurement": "Kd", "setting": "Rho-A [13]", "result": "130 ± 5", "unit": "nM"}, {"measurement": "SPA Bmax (mol:mol)", "setting": "K-Ras (G12D) [14]", "result": "0.97 ± 0.01 mol:mol"}, {"measurement": "Kd", "setting": "K-Ras (G12D) [14]; read-out: SPA GTP Kd", "result": "280 ± 19", "unit": "nM"}]}]}
